Results reported in ChEMBL document CHEMBL1165925, “Identification of new non-carboxylic acid containing inhibitors of aldose reductase” (Bioorg Med Chem, 2010).

molecular target: Aldo-keto reductase family 1 member B1 (Bos taurus) (UniProt P16116); experiment: Inhibition of bovine lens aldose reductase at 25 uM
Outline: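 Bovine lens enzyme was purified by DE-52 and Matrex Orange A chromatography. Assay used glyceraldehyde as substrate in 0.25 M sodium phosphate pH 6.8, with 0.38 M ammonium sulfate, 0.11 mM NADPH and 0.5 mM EDTA. Inhibitor was added in DMSO, final 1% v/v. Read-out is NADPH oxidation, given as percent inhibition at a single concentration.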

inhibition [%]	SMILES
64	O=C1S/C(=C\c2cccc(Oc3ccccc3)c2)C(=O)N1CC(O)(O)C(F)(F)F
64	O=C1S/C(=C\c2cccc(Oc3ccccc3)c2)C(=O)N1CC(=O)C(F)(F)F
52	O=C1S/C(=C\c2cccc3ccccc23)C(=O)N1CC(=O)C(F)(F)F
59	O=C1S/C(=C\c2ccc3ccccc3c2)C(=O)N1CC(O)(O)C(F)(F)F
52	O=C1S/C(=C\c2cccc3ccccc23)C(=O)N1CC(O)(O)C(F)(F)F
59	O=C1S/C(=C\c2ccc3ccccc3c2)C(=O)N1CC(=O)C(F)(F)F
45	O=C1S/C(=C\c2ccc(-c3ccccc3)cc2)C(=O)N1CC(O)(O)C(F)(F)F
45	O=C1S/C(=C\c2ccc(-c3ccccc3)cc2)C(=O)N1CC(=O)C(F)(F)F

molecular target: Aldo-keto reductase family 1 member B1 (Bos taurus, UniProt P16116); experiment: Inhibition of bovine lens aldose reductase
Outline: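 Enzyme purified from bovine lens by DE-52 ion exchange then Matrex Orange A affinity chromatography (0.93 U/mg) and kept at 4 °C in 10 mM sodium phosphate pH 7.0 with 2 mM DTT. At least five inhibitor concentrations (20–80% inhibition), each tested at least in triplicate. IC50 from one-site competition nonlinear fit; 95% CL.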

IC50 [µM]	SMILES
17.4	COc1ccc(/C=C2\SC(=O)N(CC(=O)C(F)(F)F)C2=O)cc1
12.3	O=C1S/C(=C\c2cccc(O)c2)C(=O)N1CC(=O)C(F)(F)F
23.3	COc1cccc(/C=C2\SC(=O)N(CC(=O)C(F)(F)F)C2=O)c1
12.3	O=C1S/C(=C\c2cccc(O)c2)C(=O)N1CC(O)(O)C(F)(F)F
3	O=C1S/C(=C\c2ccc(O)cc2)C(=O)N1CC(O)(O)C(F)(F)F
8.3	O=C1S/C(=C\c2ccc(Oc3ccccc3)cc2)C(=O)N1CC(O)(O)C(F)(F)F
> 9	O=C1S/C(=C\c2ccc(OCc3ccccc3)cc2)C(=O)N1CC(O)(O)C(F)(F)F
17.4	COc1ccc(/C=C2\SC(=O)N(CC(O)(O)C(F)(F)F)C2=O)cc1
8.3	O=C1S/C(=C\c2ccc(Oc3ccccc3)cc2)C(=O)N1CC(=O)C(F)(F)F
3	O=C1S/C(=C\c2ccc(O)cc2)C(=O)N1CC(=O)C(F)(F)F
> 9	O=C1S/C(=C\c2ccc(OCc3ccccc3)cc2)C(=O)N1CC(=O)C(F)(F)F
23.3	COc1cccc(/C=C2\SC(=O)N(CC(O)(O)C(F)(F)F)C2=O)c1
